Reference: ChEMBL document CHEMBL1132142, “Extension of the polyanionic cosalane pharmacophore as a strategy for increasing anti-HIV potency” (J Med Chem, 1999)
pEC50: −log10 of the molar value.

Tests used:
MT4 [1] = test: Compound was tested for binding of the mAb (NEA9305) to the V3 loo[p of gp120, expressed on HIV-1 infected MT-4 cells at 81 uM; assay type: functional, Homo sapiens
Procedure, shortened: (§1)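 Binding of mAb NEA9305 to the gp120 V3 loop expressed on HIV-1-infected MT-4 cells was measured at each listed concentration. Results were given as % positive cells and % inhibition, with an isotype mAb control.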

MT4 [2] = test: The compound was evaluated for inhibition of cytopathic effect of HIV-2ROD in MT-4 cells; assay type: functional, cell-based, Homo sapiens; conditions: mt4
CD4+ve Th [3] = test: Compound was tested for binding of the gp120 (strain IIIb)to the CD4+ T-cell lines at 16 uM; assay type: functional
Procedure, shortened: (§2)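 Recombinant gp120 (strain IIIB) binding to MT-4 (CD4+ T-cell) cells was measured at each listed concentration. Read-out was % positive cells and % inhibition, alongside an isotype mAb control.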

CEM-SS [4] = test: The compound was evaluated for cytotoxicity in CEM-SS cells; assay type: functional, Homo sapiens
Procedure, shortened: (§3)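 Uninfected cells (CEM-SS or MT-4, per line) were incubated with the drug in a microtiter XTT assay. Viability was expressed as percent of the uninfected drug-free control. CC50 is the concentration causing 50% cell death. Triplicates were run per plate on two sister plates, and the two plate values were averaged.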

CD4+ve Th [5] = test: Compound was tested for binding of the gp120 (strain IIIb)to the CD4+ T-cell lines at 0.65 uM; assay type: functional; procedure, shortened: as §2
CD4+ve Th [6] = test: Compound was tested for binding of the gp120 (strain IIIb)to the CD4+ T-cell lines at 3.2 uM; assay type: functional; procedure, shortened: as §2
MT4 [7] = test: Compound was tested for binding of the mAb (NEA9305) to the V3 loo[p of gp120, expressed on HIV-1 infected MT-4 cells at 0.65 uM; assay type: functional, Homo sapiens; procedure, shortened: as §1
MT4 [8] = test: The compound was evaluated for inhibition of cytopathic effect of HIV-1 IIIB in MT-4 cells; assay type: functional, cell-based, Homo sapiens
CEM-SS [9] = test: The compound was evaluated for inhibition of cytopathic effect of HIV-1 RF in CEM-SS cells; assay type: functional, cell-based, Homo sapiens
Procedure, shortened: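 XTT-based microtiter cytoprotection assay measuring protection from HIV-1-induced cytopathic effect, read as percent of the uninfected drug-free control. EC50 is the concentration giving 50% protection in infected cultures. Results were confirmed by cell-free supernatant reverse transcriptase and p24 levels. Each plate was run in triplicate, and the EC50 values from two sister plates were averaged.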

CD4+ve Th [10] = test: Compound was tested for binding of the gp120 (strain IIIb)to the CD4+ T-cell lines at 81 uM; assay type: functional; procedure, shortened: as §2
MT4 [11] = test: The compound was evaluated for cytotoxicity in MT-4 cells; assay type: functional, Homo sapiens; procedure, shortened: as §3
MT4 [12] = test: Compound was tested for binding of the mAb (NEA9305) to the V3 loo[p of gp120, expressed on HIV-1 infected MT-4 cells at 16 uM; assay type: functional, Homo sapiens; procedure, shortened: as §1
MT4 [13] = test: Compound was tested for binding of the mAb (NEA9305) to the V3 loo[p of gp120, expressed ion HIV-1 infected MT-4 cells at 3.2 uM; assay type: functional, Homo sapiens; procedure, shortened: as §1
CD4+ve Th [14] = test: Compound was tested for binding of the gp120 (strain IIIb)to the CD4+ T-cell lines at 0.73 uM; assay type: functional; procedure, shortened: as §2
MT4 [15] = test: (§4) Compound was tested for binding of the mAb (NEA9305) to the V3 loo[p of gp120, expressed on HIV-1 infected MT-4 cells at 92 uM; assay type: functional; conditions: Homo sapiens; procedure, shortened: as §1
MT4 [16] = test: (§5) Compound was tested for binding of the mAb (NEA9305) to the V3 loo[p of gp120, expressed on HIV-1 infected MT-4 cells at 0.73 uM; assay type: functional; conditions: Homo sapiens; procedure, shortened: as §1
MT4 [17] = test: (§6) Compound was tested for binding of the mAb (NEA9305) to the V3 loo[p of gp120, expressed ion HIV-1 infected MT-4 cells at 3.7 uM; assay type: functional, Homo sapiens; procedure, shortened: as §1
MT4 [18] = test: (§7) Compound was tested for binding of the mAb (NEA9305) to the V3 loo[p of gp120, expressed on HIV-1 infected MT-4 cells at 18 uM; assay type: functional, Homo sapiens; procedure, shortened: as §1
CD4+ve Th [19] = test: Compound was tested for binding of the gp120 (strain IIIb)to the CD4+ T-cell lines at 92 uM; assay type: functional; procedure, shortened: as §2
CD4+ve Th [20] = test: Compound was tested for binding of the gp120 (strain IIIb)to the CD4+ T-cell lines at 3.7 uM; assay type: functional; procedure, shortened: as §2
MT4 [21] = test: as §4; assay type: functional, Homo sapiens; procedure, shortened: as §1
MT4 [22] = test: as §5; assay type: functional, Homo sapiens; procedure, shortened: as §1
MT4 [23] = test: as §6; assay type: functional; conditions: Homo sapiens; procedure, shortened: as §1
CD4+ve Th [24] = test: Compound was tested for binding of the gp120 (strain IIIb)to the CD4+ T-cell lines at 18 uM; assay type: functional; procedure, shortened: as §2
MT4 [25] = test: as §7; assay type: functional; conditions: Homo sapiens; procedure, shortened: as §1

Compound: CC(C)CCCC(C)[C@H]1CC[C@H]2[C@@H]3CCC4C[C@@H](CCC=C(c5cc(Cl)c(OCc6ccc(C(=O)[O-])cc6)c(C(=O)[O-])c5)c5cc(Cl)c(OCc6ccc(C(=O)[O-])cc6)c(C(=O)[O-])c5)CC[C@]4(C)[C@H]3CC[C@]12C.[Na+].[Na+].[Na+].[Na+] (some centres not stated)
- Positive cells (MT4 [1]): 26.9%
- pEC50 (MT4 [2]): 4.66
- Positive cells (CD4+ve Th [3]): 6.9%
- inhibition at 16 µM (CD4+ve Th [3]): 99%
- Cytotoxicity (CEM-SS [4]): 76 µM
- Positive cells (CD4+ve Th [5]): 76.2%
- inhibition at 0.65 µM (CD4+ve Th [5]): 22%
- Positive cells (CD4+ve Th [6]): 19.9%
- inhibition at 3.2 µM (CD4+ve Th [6]): 82%
- Positive cells (MT4 [7]): 66.6%
- pEC50 (MT4 [8]; mt4): 5.85
- pEC50 (CEM-SS [9]; cem-ss): 6.10
- Positive cells (CD4+ve Th [10]): 7.8%
- inhibition at 81 µM (CD4+ve Th [10]): 98%
- Cytotoxicity (MT4 [11]): 95 µM
- Positive cells (MT4 [12]): 33.6%
- Positive cells (MT4 [13]): 60.9%

Compound: CC(C)CCCC(C)[C@H]1CC[C@H]2[C@@H]3CCC4C[C@@H](CCC=C(c5cc(Cl)c(OCc6ccc(C(=O)O)cc6)c(C(=O)O)c5)c5cc(Cl)c(OCc6ccc(C(=O)O)cc6)c(C(=O)O)c5)CC[C@]4(C)[C@H]3CC[C@]12C (some centres not stated)
- Positive cells (CD4+ve Th [14]): 88.2%
- inhibition at 0.73 µM (CD4+ve Th [14]): 9%
- inhibition at 92 µM (MT4 [15]): 76%
- inhibition at 0.73 µM (MT4 [16]): 3%
- Cytotoxicity (CEM-SS [4]): 72 µM
- Positive cells (MT4 [17]): 58.4%
- Positive cells (MT4 [18]): 34.4%
- pEC50 (MT4 [8]; Homo sapiens, MT4): 5.77
- Positive cells (CD4+ve Th [19]): 6.8%
- inhibition at 92 µM (CD4+ve Th [19]): 99%
- Positive cells (CD4+ve Th [20]): 25.3%
- inhibition at 3.7 µM (CD4+ve Th [20]): 79%
- pEC50 (CEM-SS [9]; Homo sapiens, CEM-SS): 6.30
- Cytotoxicity (MT4 [11]): 88 µM
- Positive cells (MT4 [21]): 23.8%
- Positive cells (MT4 [22]): 65.9%
- inhibition at 3.7 µM (MT4 [23]): 16%
- Positive cells (CD4+ve Th [24]): 8.3%
- inhibition at 18 µM (CD4+ve Th [24]): 98%
- inhibition at 18 µM (MT4 [25]): 58%
